UBC9 SUMO inh – inhibitors of in vitro SUMOylation cascade, primary screen, biochemical, HTRF, uHTS | SUMO-conjugating enzyme UBC9 (Homo sapiens), P63279 | 290,000 compounds, 0.36% hits | inhibition, % at 35 µM | HTRF SUMOylation assay, SAE1/SAE2 + UBC9; in the data active = inhibition above about 50%, passing the limit was not always enough; inconclusive = no clear call, values can overlap the other calls
Target sequence (P63279 whole entry, looked up): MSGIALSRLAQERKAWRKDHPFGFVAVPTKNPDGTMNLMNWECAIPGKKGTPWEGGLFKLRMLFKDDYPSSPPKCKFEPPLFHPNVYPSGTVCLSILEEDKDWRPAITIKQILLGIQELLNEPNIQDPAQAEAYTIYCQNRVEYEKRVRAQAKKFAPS
core dimer inh – inhibitors of HCV core protein dimerization, primary screen, biochemical, TR-FRET, high-throughput. TR-FRET GST/Flag-core106 dimerization, 1536-well. inhibition, % at 5 µM. 300,000 compounds, 0.33% hits. AID 1899, 2009;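 active = inhibition above the mean of all tested compounds plus 3 SD, set per screening campaign, cut at about 45% in these data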
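System: GST-tagged and Flag-tagged HCV core protein residues 1-106 / Input: core106 proteins, GST 13.5 nM and Flag 17 nM / Buffer or medium: KF-containing HEPES buffer, pH 7.45, DTT, CHAPS, BSA / Probe or stimulus: Eu-anti-GST and XL665-anti-Flag labelled anti-tag antibodies / Schedule: 4 h, 22.5 °C incubation / Technique: TR-FRET 671 and 617 nm emission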
ZTA counter – counter-screen for EBNA-1 inhibitors: inhibitors of Epstein-Barr virus ZTA | 320,000 compounds, 0.15% hits | ZTA-DNA binding, fluorescence polarization | inhibition, % at 11 µM | P03206; in the data active = inhibition above about 33%
Target sequence (P03206 whole entry, looked up): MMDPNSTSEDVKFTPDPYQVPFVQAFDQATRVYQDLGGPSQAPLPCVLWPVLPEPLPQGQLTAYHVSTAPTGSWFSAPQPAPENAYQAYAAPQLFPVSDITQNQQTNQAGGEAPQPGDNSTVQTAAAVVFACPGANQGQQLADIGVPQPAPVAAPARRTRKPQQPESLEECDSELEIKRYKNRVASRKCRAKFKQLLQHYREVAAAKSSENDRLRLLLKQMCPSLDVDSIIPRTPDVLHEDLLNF
HCV NS3 hel inh – inhibitors of HCV NS3 helicase, primary screen, biochemical, Cy5 molecular beacon fluorescence. NS3 helicase DNA unwinding. inhibition, % at 10.9 µM. 290,000 compounds, 0.56% hits. AID 1800, 2009;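 active = inhibition above the mean of all tested compounds plus 3 SD, set per campaign, cut at about 35% in these data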
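System: Hepatitis C virus NS3 helicase domain fragment enzyme | Reagent: Annealed dual-labelled DNA beacon duplex, ATP-started | Compound dosing: 10.9 µM single point, 0.8% DMSO | Incubation: 1 h reaction at 25 °C, ATP-initiated | Technique: Cy5 fluorescence | Evaluation: Percent inhibition from t60/t0 fluorescence ratio | Benchmarks: Low DMSO, high thioflavine S at 110 µM | Replication: Singlicate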
EBNA-1 inhibitor – EBNA-1 DNA-binding inhibitors, primary screen, biochemical, fluorescence polarization. AID 1950, 2009. 300,000 compounds, 0.34% hits. inhibition, % at 14.8 µM; in the data active = inhibition above about 28%
Hits are given with their value; . = inactive; ? = inconclusive; / = no result given. Most compounds without a hit are left out; they make up all but 1.4% or so of the library.

SMILES | UBC9 SUMO inh | core dimer inh | ZTA counter | HCV NS3 hel inh | EBNA-1 inhibitor
O=C(c1ccco1)N1CCN(C(=O)c2ccccc2[N+](=O)[O-])CC1 | . | . | . | . | .
Cc1oc(C)c2c(=O)ccc3c(c12)OC(N)=C(C#N)C3c1ccc(F)cc1 (stereo not drawn) | . | 46 | . | . | .
CN(C)S(=O)(=O)c1ccc(Cl)c(NC(=O)CN2C(=O)NC3(CCc4ccccc43)C2=O)c1 (stereo not drawn) | / | / | . | / | /
COc1ccc(-n2c(-c3ccccc3)nc(=S)c3c2CCCC3)cc1 | . | 77 | . | . | .
Cc1nc(NC(=O)/C=C/c2ccco2)sc1C | . | . | . | . | .
O=C(Nc1ccccc1N1CCOCC1)c1cc(-c2ccco2)nc2ccccc12 | . | 56 | . | . | .
O=C(Cc1cccs1)Nc1ccc(S(=O)(=O)N2CCCCC2)cc1 | . | 72 | . | . | .
O=C(Cn1cnc2scc(-c3cccc([N+](=O)[O-])c3)c2c1=O)NCc1ccco1 | . | 64 | . | . | .
CC(=O)NC1C(=O)N(CCc2ccccc2)c2ccc(Br)cc21 (stereo not drawn) | . | / | / | . | /
COc1ccc(NC(=O)CCl)cn1 | 83 | . | . | . | .
CC1C(=O)N2CCCc3cc(S(=O)(=O)N4CCN(c5cccc(Cl)c5)CC4)cc1c32 (stereo not drawn) | / | . | . | / | .
COc1ccc(C2=NN(c3nc(-c4ccccc4)c(CC(=O)O)s3)C(c3ccco3)C2)cc1 (stereo not drawn) | . | 87 | . | . | 40
Cc1cc(C)cc(-n2c3nc4ccccc4nc3c3c(=O)n(Cc4ccco4)cnc32)c1 | . | 60 | . | 43 | .
CC(=O)c1c(O)cc(=O)n(-c2ccccc2)c1-c1ccc(Cl)cc1 | . | . | . | . | .
Cc1c(S(=O)(=O)NC2CCCCCC2)c(=O)n(C)c(=O)n1C | / | . | . | / | .
CCOc1ccc(OCCCC(=O)N(CC)CC(=O)Nc2c(F)cccc2F)cc1 | / | / | . | / | /
COc1ccc(C(=O)NCCCNC(=O)c2cnccn2)cc1 | . | . | . | . | .
Cc1oc2ccc(NS(=O)(=O)c3ccc(C(C)(C)C)cc3)cc2c1C(=O)Nc1ccccc1 | . | 54 | . | . | .
Cc1sc2nc(C(C)C)nc(SCC(=O)NC3CC3)c2c1C | . | . | 69 | . | 129
O=C(CSc1nc2ncccc2[nH]1)c1ccc2c(c1)OCO2 | . | . | . | . | .
CC(=O)Nc1ccc(NC(=O)Cc2ccc(S(=O)(=O)N3CCCCC3)s2)cc1 | . | 60 | . | . | .
C=CCNC(=O)C1CCN(S(=O)(=O)c2cccs2)CC1 | . | . | . | . | .
O=C1CCCCC1Sc1nnc(Cc2cccs2)n1CCc1ccccc1 (stereo not drawn) | . | 51 | . | . | .
COc1ccc(-c2csc(NC(=O)c3ccccc3NS(=O)(=O)c3ccc(F)c(F)c3)n2)cc1 | 67 | . | . | . | .
C/C(=N\NS(=O)(=O)c1ccc(C(C)(C)C)cc1)c1ccccc1 | . | . | . | . | .
SMILES | UBC9 SUMO inh | core dimer inh | ZTA counter | HCV NS3 hel inh | EBNA-1 inhibitor
CCn1c(NN)nc2sc3c(c2c1=O)CCC3 | . | 55 | . | . | .
CC(=O)NC(c1ccc(C(C)C)cc1)c1ccc2cccnc2c1O (stereo not drawn) | 56 | . | . | . | .
CCN(CC)c1nc2cc(OC)ccc2cc1C#N | . | 55 | . | . | .
COc1cc(/C=C2\CCc3c2nc2ccccc2c3C(=O)O)cc(OC)c1OC | 54 | . | . | . | .
Cn1c(=NC(=O)CS(=O)(=O)c2ccccc2)sc2cc([N+](=O)[O-])ccc21 | / | . | . | / | .
Cc1[nH]n2c(=O)cc(-c3ccc([N+](=O)[O-])cc3)nc2c1-c1ccccc1 | / | . | . | . | .
CC(=O)Nc1ccc(S(=O)(=O)N(C)CC(=O)OCCOc2cccc(C)c2)cc1 | . | . | . | . | .
CCOc1ccccc1N1Cc2cc(C)c(C)cc2C1 | . | 66.7 | . | . | .
CCOc1ccc(-n2cc(C(=O)Nc3cccc(Cl)c3)c3cc(OC)c(OC)cc3c2=O)cc1 | . | 48 | . | . | .
Cc1[nH]c2c(C)cccc2c1CCNC(=O)c1ccc2c(c1[N+](=O)[O-])C(=O)c1ccccc1C2=O | . | 60 | . | . | .
CC(NS(=O)(=O)c1cccc(C(=O)NCc2ccncc2)c1)c1ccccc1 (stereo not drawn) | / | / | . | / | /
O=C(NCC1CC1)c1cc([N+](=O)[O-])cc([N+](=O)[O-])c1 | . | . | . | . | .
COCCn1c(SCc2nc3sc(C(=O)OC)c(C)c3c(=O)[nH]2)nc2ccccc21 | . | . | . | . | .
COc1ccc(S(=O)(=O)c2c(N)n(Cc3ccco3)c3nc4ccccc4nc23)cc1 | . | 72 | . | . | .
COc1ccc(C(C(=O)NC2CCCC2)N(C(=O)c2snc(-c3ccc(F)cc3)c2N)c2ccc(OC)cc2)cc1 (stereo not drawn) | . | 48 | . | . | .
CCn1c(SCC(=O)Nc2cccc(NC(C)=O)c2)nnc1-c1ccco1 | . | . | . | . | .
COc1ccc(-c2nc3ccncc3[nH]2)cc1OC | 65 | . | . | . | .
CCOC(=O)C1=CC[C@]2(C)c3c(c4ccccc4n3C)C(=O)C1N2C | / | / | . | / | /
COc1cccc(-n2c([S-])c(C(=O)Nc3ccc(S(=O)(=O)N4CCOCC4)cc3)[n+]3cc(C(N)=O)ccc23)c1 | . | . | . | . | .
O=C(Cn1c2ccccc2c(=O)c2cc([N+](=O)[O-])ccc21)Nc1ccccc1Cl | 51 | . | . | . | .
O=C(CCC1CCN(Cc2ccc(C#CCCO)cc2)CC1)NC1CC1 | . | . | . | . | .
O=[N+]([O-])c1cccc(-c2c(-c3ccccc3)ncc3ccc(F)cc23)c1 | / | / | . | / | /
O=C(/C=C/c1ccccc1)C1C(=O)c2ccccc2C1=O | 59 | . | . | . | .
CC(=O)c1ccc(OCC(=O)OCC(=O)Nc2sccc2C(N)=O)cc1 | / | / | . | / | /
COc1ccc(-n2c(-c3cccc(OC)c3)nc(=S)c3c2CCCC3)cc1 | . | 66 | . | . | .
SMILES | UBC9 SUMO inh | core dimer inh | ZTA counter | HCV NS3 hel inh | EBNA-1 inhibitor
CCn1c2ccccc2c2cc(NC(=O)COC(=O)c3ccc(NC(=O)CC#N)cc3)ccc21 | / | 74 | . | / | .
Cc1cc(C)c2sc(NC(=O)c3ccc(N4C(=O)CCC4=O)cc3)nc2c1 | . | . | . | . | .
O=C(Nc1ccc(Br)cc1Cl)c1cnccn1 | . | 68 | . | . | .
Cn1cnnc1SCc1ccc(-c2ccc(Br)cc2)o1 | . | 64.0 | . | . | .
O=S(=O)(Nc1cccc(-c2cn3cccnc3n2)c1)c1ccc(-c2ccccc2)cc1 | . | 50 | . | . | .
O=C(O)CN1C(=O)/C(=C\c2cccc(OCc3ccc(Cl)cc3)c2)SC1=S | . | . | . | . | .
Cn1cc(/C=C2\SC(=O)NC2=S)c2ccccc21 | . | . | . | . | .

Assay outcomes (PubChem BioAssay)
